Experimental data taken from ChEMBL document CHEMBL2412956, “Synthesis and biological activity evaluation of 5-pyrazoline substituted 4-thiazolidinones” (Eur J Med Chem, 2013).

How the values were obtained:
Format in all cases: functional
[1] = system: KM12; assay: Cytotoxicity against human KM12 cells after 48 hrs by SRB assay; conditions: KM12, 48 h
Summary of the method: (§1)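 This was the NCI 60-cell-line five-dose screen, using 10-fold dilutions from 100 to 0.01 μM and continuous 48-h exposure. Growth was read by sulforhodamine B protein staining relative to time-zero and untreated controls. […] Where an endpoint was not reached, the value was given as beyond the range tested.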

[2] = system: HCT-116; assay: Cytotoxicity against human HCT116 cells after 48 hrs by SRB assay; conditions: HCT-116, 48 h; summary of the method: as §1
[3] = system: NCI-H460; assay: Cytotoxicity against human NCI-H460 cells after 48 hrs by SRB assay; conditions: NCI-H460, 48 h; summary of the method: as §1
[4] = system: HOP-62; assay: Cytotoxicity against human HOP62 cells after 48 hrs by SRB assay; conditions: HOP-62, 48 h; summary of the method: as §1
[5] = system: K562; assay: Cytotoxicity against human K562 cells after 48 hrs by SRB assay; conditions: K562, 48 h; summary of the method: as §1
[6] = system: HL-60(TB); assay: Cytotoxicity against human HL-60(TB) cells after 48 hrs by SRB assay; conditions: HL-60, 48 h; summary of the method: as §1
[7] = system: SR; assay: Cytotoxicity against human SR cells after 48 hrs by SRB assay
Summary of the method: (§2)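 NCI 60-cell-line panel, five 10-fold concentrations from 100 μM to 0.01 μM (10⁻⁴ to 10⁻⁸ M) with 48-h continuous exposure. Growth was read by SRB protein staining against time-zero and untreated controls. […] Values beyond the tested range are expressed as greater or less than the limit.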

[8] = system: RPMI-8226; assay: Cytotoxicity against human RPMI8226 cells after 48 hrs by SRB assay; conditions: RPMI-8226, 48 h; summary of the method: as §1
[9] = system: CCRF-CEM; assay: Cytotoxicity against human CCRF-CEM cells after 48 hrs by SRB assay; summary of the method: as §1
[10] = system: T47D; assay: Cytotoxicity against human T47D cells assessed as cell growth at 10 uM after 48 hrs by SRB assay relative to control; conditions: read-out: Activity
Summary of the method: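 Single-dose NCI screen: compound at 10⁻⁵ M added to tumor cell cultures and incubated for 48 h. The SRB protein-binding dye end point was read spectrophotometrically. Results are percent growth of treated cells relative to untreated controls.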

[11] = system: MCF7; assay: Cytotoxicity against human MCF7 cells assessed as cell growth at 10 uM after 48 hrs by SRB assay relative to control; conditions: MCF7, 48 h, read-out: Activity
Summary of the method: (§3)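 This was the NCI primary screen, with compound added once at 10⁻⁵ M and cultures incubated for 48 h. The endpoint was sulforhodamine B protein staining. Results are expressed as percent growth of treated cells relative to untreated control cells.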

[12] = system: RXF 393; assay: Cytotoxicity against human RXF393 cells assessed as cell growth at 10 uM after 48 hrs by SRB assay relative to control; conditions: RXF 393, 48 h, read-out: Activity; summary of the method: as §3
[13] = system: PC-3; assay: Cytotoxicity against human PC3 cells assessed as cell growth at 10 uM after 48 hrs by SRB assay relative to control; conditions: PC-3, 48 h, read-out: Activity; summary of the method: as §3
[14] = system: OVCAR-3; assay: Cytotoxicity against human OVCAR3 cells assessed as cell growth at 10 uM after 48 hrs by SRB assay relative to control; conditions: OVCAR-3, 48 h, read-out: Activity; summary of the method: as §3
[15] = system: SF-295; assay: Cytotoxicity against human SF295 cells assessed as cell growth at 10 uM after 48 hrs by SRB assay relative to control; conditions: SF-295, 48 h, read-out: Activity; summary of the method: as §3
[16] = system: KM12; assay: Cytotoxicity against human KM12 cells assessed as cell growth at 10 uM after 48 hrs by SRB assay relative to control; conditions: KM12, 48 h, read-out: Activity; summary of the method: as §3
[17] = system: MOLT-4; assay: Cytotoxicity against human MOLT4 cells assessed as cell growth at 10 uM after 48 hrs by SRB assay relative to control; conditions: MOLT-4, 48 h, read-out: Activity; summary of the method: as §3
[18] = system: HL-60(TB); assay: Cytotoxicity against human HL-60(TB) cells assessed as cell growth at 10 uM after 48 hrs by SRB assay relative to control; conditions: HL-60, 48 h, read-out: Activity; summary of the method: as §3
[19] = system: CCRF-CEM; assay: Cytotoxicity against human CCRF-CEM cells assessed as cell growth at 10 uM after 48 hrs by SRB assay relative to control; conditions: read-out: Activity; summary of the method: as §3
[20] = system: K562; assay: Cytotoxicity against human K562 cells assessed as cell growth at 10 uM after 48 hrs by SRB assay relative to control; conditions: K562, 48 h, read-out: Activity; summary of the method: as §3
[21] = system: HOP-92; assay: Cytotoxicity against human HOP92 cells assessed as cell growth at 10 uM after 48 hrs by SRB assay relative to control; conditions: HOP-92, 48 h, read-out: Activity; summary of the method: as §3
[22] = system: DU-145; assay: Cytotoxicity against human DU145 cells after 48 hrs by SRB assay; conditions: DU-145, 48 h; summary of the method: as §1
[23] = system: PC-3; assay: Cytotoxicity against human PC3 cells after 48 hrs by SRB assay; conditions: PC-3, 48 h; summary of the method: as §1
[24] = system: 786-0; assay: Cytotoxicity against human 786-0 cells after 48 hrs by SRB assay; conditions: 786-0, 48 h; summary of the method: as §1
[25] = system: OVCAR-3; assay: Cytotoxicity against human OVCAR3 cells after 48 hrs by SRB assay; conditions: OVCAR-3, 48 h; summary of the method: as §1
[26] = system: UACC-62; assay: Cytotoxicity against human UACC62 cells after 48 hrs by SRB assay; conditions: UACC-62, 48 h; summary of the method: as §2
[27] = system: MDA-MB-435; assay: Cytotoxicity against human MDA-MB-435 cells after 48 hrs by SRB assay; conditions: MDA-MB-435, 48 h; summary of the method: as §1
[28] = system: LOX IMVI; assay: Cytotoxicity against human LOXIMVI cells after 48 hrs by SRB assay; summary of the method: as §1
[29] = system: U-251; assay: Cytotoxicity against human U251 cells after 48 hrs by SRB assay; conditions: U-251, 48 h; summary of the method: as §2
[30] = system: SF-295; assay: Cytotoxicity against human SF295 cells after 48 hrs by SRB assay; conditions: SF-295, 48 h; summary of the method: as §1
[31] = system: HCT-15; assay: Cytotoxicity against human HCT15 cells after 48 hrs by SRB assay; conditions: HCT-15, 48 h; summary of the method: as §1

`COc1ccc(C2=NN(C(=O)/C=C3\SC(=O)NC3=O)C(c3ccccc3O)C2)cc1` (stereo not given) was tested, and the GI50 [1] was 4.76 µM, the TGI [1] was 15.3 µM and the GI50 [2] was 4.56 µM. The TGI [2] was 16.4 µM, the GI50 [3] was 4.18 µM and the TGI [3] was 18.7 µM. The GI50 [4] was 4.85 µM, the TGI [4] was 19.8 µM and the GI50 [5] was 4.58 µM. It also gave a TGI [5] of 100 µM, a GI50 [6] of 3.35 µM and a TGI [6] of 9.14 µM. It also gave a GI50 [7] of 2.85 µM, a TGI [7] of 9.02 µM and a GI50 [8] of 2.12 µM. The TGI [8] was 6.91 µM, the GI50 [9] was 2.85 µM and the TGI [9] was 11.3 µM. It also gave a growth at 10 µM [10] of 38%, a growth at 10 µM [11] of 30.3% and a growth at 10 µM [12] of 31.4%. The growth at 10 µM [13] was 33.6%, the growth at 10 µM [14] was 36.4% and the growth at 10 µM [15] was -13.4%. It also gave a growth at 10 µM [16] of 29.9%, a growth at 10 µM [17] of 16.5% and a growth at 10 µM [18] of -27.3%. It also gave a growth at 10 µM [19] of 19.5%, a growth at 10 µM [20] of 33.2% and a growth at 10 µM [21] of 37.8%. It also gave a GI50 [22] of 4.64 µM, a TGI [22] of 18.4 µM and a GI50 [23] of 4.63 µM. It also gave a TGI [23] of 44.4 µM, a GI50 [24] of 2.96 µM and a TGI [24] of 13.5 µM. The GI50 [25] was 3.17 µM, the TGI [25] was 11 µM and the GI50 [26] was 2.83 µM. For the same molecule, the TGI [26] was 9.28 µM, the GI50 [27] was 3.91 µM and the TGI [27] was 31.7 µM. The GI50 [28] was 3.21 µM, the TGI [28] was 17.9 µM and the GI50 [29] was 4.29 µM. It also gave a TGI [29] of 16.6 µM, a GI50 [30] of 2.99 µM and a TGI [30] of 10 µM. The GI50 [31] was 4.85 µM and the TGI [31] was 24.6 µM.
